# Assay results from different studies.
# Lines come from different studies, so protocols differ.
SMILES,assay,system,setting,endpoint,result
OC(c1ccc(F)cc1)C(F)(F)CCN1CCC(O)(c2ccc(Cl)cc2)CC1 (racemic),,PBS,"2 h, pH 7.4, 25 °C",kinetic solubility,3.4 µM
O=C1C=C(N(Cc2ccc(Cl)nc2)CC(F)F)CO1,,water,pH 4,solubility,3200 µg/mL
CCCc1ccc(-c2ccc([C@@H](CO)C(=O)N[C@H](C)c3ccccc3)cc2)cc1,,PBS,pH 7.4,kinetic solubility,< 1 µM
CC(=O)N[C@@H](CC(N)=O)C(=O)N[C@@H](CC(N)=O)C(=O)N[C@@H](CC(C)C)C(=O)N[C@H]1CSSC[C@@H](C(=O)N[C@H](C(N)=O)[C@@H](C)O)NC(=O)[C@H](CCCNC(=N)N)NC(=O)[C@H](Cc2c[nH]cn2)NC(=O)[C@H](Cc2cccc3ccccc23)NC(=O)CNC(=O)[C@H](Cc2c[nH]c3ccccc23)NC(=O)[C@H](CC(=O)O)NC(=O)[C@H](CCC(N)=O)NC(=O)[C@H](Cc2c[nH]c3ccccc23)NC(=O)[C@H](C(C)C)NC1=O,,PBS,pH 7.4,solubility,270 µg/mL
Nc1ncc(-c2nc(N3CCOCC3)nc(N3CCOCC3)n2)c(C(F)F)n1,shake flask,FaSSIF,24 h,thermodynamic solubility,7.6 µM
CC(C)CCC[C@@H](C)[C@H]1CC[C@H]2[C@@H]3CC=C4C[C@@H](OCCCNC(=O)CCC(=O)NCCCC[C@H](NC(=O)[C@H]5CCCN5C(=O)[C@H](CCC(=O)O)NC(=O)[C@H](C)NC(=O)[C@@H](NC(=O)C[C@H](O)[C@H](CC(C)C)NC(=O)[C@H](CC(N)=O)NC(=O)[C@@H](NC(=O)[C@@H](N)CCC(=O)O)C(C)C)C(C)C)C(N)=O)CC[C@]4(C)[C@H]3CC[C@]12C,,aqueous buffer,pH 6.5,thermodynamic solubility,> 3000 µg/mL
CC(=O)N[C@@H](CC(N)=O)C(=O)N[C@@H](CCCNC(=N)N)C(=O)N[C@@H](CC(C)C)C(=O)N[C@H]1CSSC[C@@H](C(=O)N[C@H](C(N)=O)[C@@H](C)O)NC(=O)[C@H](CCCNC(=N)N)NC(=O)[C@H](Cc2c[nH]cn2)NC(=O)[C@H](Cc2cccc3ccccc23)NC(=O)CNC(=O)[C@H](Cc2c[nH]c3ccccc23)NC(=O)[C@H](CC(=O)O)NC(=O)[C@H](CCC(N)=O)NC(=O)[C@H](Cc2cccc3ccccc23)NC(=O)[C@H](C(C)C)NC1=O,,PBS,pH 7.4,solubility,300 µg/mL
C#Cc1ccc2c(c1)C(c1ccccn1)=NCc1c(-c3cnco3)ncn1-2,,water,"90 min, 37 °C",kinetic solubility,517 µg/mL
CC[C@H](C)[C@H](NC(=O)[C@H](CO)NC(=O)[C@H](CCCNC(=N)N)NC(C)=O)C(=O)N[C@H]1CSSC[C@@H](C(=O)N[C@H](C(N)=O)[C@@H](C)O)NC(=O)[C@H](CCCNC(=N)N)NC(=O)[C@H](Cc2c[nH]cn2)NC(=O)[C@H](Cc2cccc3ccccc23)NC(=O)CNC(=O)[C@H](Cc2c[nH]c3ccccc23)NC(=O)[C@H](CC(=O)O)NC(=O)[C@H](CCC(N)=O)NC(=O)[C@H](Cc2c[nH]c3ccccc23)NC(=O)[C@H](C(C)C)NC1=O,,PBS,pH 7.4,solubility,390 µg/mL
Clc1ccc(CSc2nnc(-c3ccccn3)n2Cc2ccco2)cc1Cl,,aqueous buffer,pH 7.4,solubility,0.14 µg/mL
